Measurements from ChEMBL document CHEMBL4689842, “EUbOPEN Chemogenomics Library wave 1” (2021).

Assays:
Type in all cases: toxicity, cell-based
Fibroblast [1] = assay: Multiplex assay against human fibroblast
Procedure, shortened: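 Four dyes were applied at seeding to live cells: Hoechst33342, BioTracker Green Microtubule Cytoskeleton Dye, MitoTracker Red and Annexin V Alexa Fluor 680. Imaging after compound addition used a CQ1 microscope at 37°C and 5% CO2. CellPathfinder machine-learning gating then sorted cells into Hoechst high-intensity objects or normal cells, normal cells into healthy, pyknosed or fragmented nuclei, and pyknosed cells into mitotic or apoptotic, with tubulin, mitochondrial-mass and membrane-permeability phenotypes given as per cents of healthy-nucleus cells.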

U2OS = assay: Incucyte cell viability with U2OS; settings: human, 10 µM, compound concentration 10 uM; also: filed as whole numbers so only -1 and 0 and 1 occur
Fibroblast [2] = assay: Incucyte cell viability with human fibroblast; settings: 10 µM, compound concentration 10 uM; also: filed as whole numbers so only -1 and 0 and 1 occur
[3] = 12 h, 1 µM, compound concentration 1 uM, replicate 1
[4] = 12 h, 1 µM, compound concentration 1 uM, replicate 2
[5] = 12 h, 10 µM, compound concentration 10 uM, replicate 1
[6] = 12 h, 10 µM, compound concentration 10 uM, replicate 2
[7] = 24 h, 1 µM, compound concentration 1 uM, replicate 1
[8] = 24 h, 1 µM, compound concentration 1 uM, replicate 2
[9] = 24 h, 10 µM, compound concentration 10 uM, replicate 1
[10] = 24 h, 10 µM, compound concentration 10 uM, replicate 2
[11] = 48 h, 1 µM, compound concentration 1 uM, replicate 1
[12] = 48 h, 1 µM, compound concentration 1 uM, replicate 2
[13] = 48 h, 10 µM, compound concentration 10 uM, replicate 1
[14] = 48 h, 10 µM, compound concentration 10 uM, replicate 2
[15] = 0 h, replicate number 1, timepoint 0 hours
[16] = 6 h, replicate number 1, timepoint 6 hours
[17] = 6 h, replicate number 2, timepoint 6 hours
[18] = 12 h, replicate number 1, timepoint 12 hours
[19] = 18 h, replicate number 1, timepoint 18 hours
[20] = 24 h, replicate number 1, timepoint 24 hours

## CC(C)c1cc(Nc2nc(N3CCC[C@H](N)C3)ncc2C(N)=O)cc(C(C)C)n1
Fibroblast [1]; [3]
  Population Apoptotic (%): 57%
  Population Fragmented Nuclei (%): 33%
  Population Healthy Nuclei (%): 36%
  Population Hoechst High Intensity Objects (%): 13%
  Population Membrane Permeable-Phenotype (%): 22%
  Population Mitochondria Different-Phenotype (%): 22%
  Population Mitotic Cells (%): 42%
  Population Normal (%): 86%
  Population Pyknosed Nuclei (%): 30%
  Population Tubulin-Different-Phenotype (%): 82%
  Total Cell Count: 127
Fibroblast [1]; [4]
  Population Apoptotic (%): 44%
  Population Fragmented Nuclei (%): 12%
  Population Healthy Nuclei (%): 75%
  Population Hoechst High Intensity Objects (%): 9%
  Population Membrane Permeable-Phenotype (%): 16%
  Population Mitochondria Different-Phenotype (%): 92%
  Population Mitotic Cells (%): 55%
  Population Normal (%): 90%
  Population Pyknosed Nuclei (%): 12%
  Population Tubulin-Different-Phenotype (%): 96%
  Total Cell Count: 82
Fibroblast [1]; [5]
  Population Apoptotic (%): 59%
  Population Fragmented Nuclei (%): 30%
  Population Healthy Nuclei (%): 37%
  Population Hoechst High Intensity Objects (%): 28%
  Population Membrane Permeable-Phenotype (%): 34%
  Population Mitochondria Different-Phenotype (%): 30%
  Population Mitotic Cells (%): 40%
  Population Normal (%): 71%
  Population Pyknosed Nuclei (%): 31%
  Population Tubulin-Different-Phenotype (%): 76%
  Total Cell Count: 96
Fibroblast [1]; [6]
  Population Apoptotic (%): 65%
  Population Fragmented Nuclei (%): 19%
  Population Healthy Nuclei (%): 31%
  Population Hoechst High Intensity Objects (%): 14%
  Population Membrane Permeable-Phenotype (%): 100%
  Population Mitochondria Different-Phenotype (%): 93%
  Population Mitotic Cells (%): 34%
  Population Normal (%): 85%
  Population Pyknosed Nuclei (%): 48%
  Population Tubulin-Different-Phenotype (%): 100%
  Total Cell Count: 55
Fibroblast [1]; [7]
  Population Apoptotic (%): 48%
  Population Fragmented Nuclei (%): 30%
  Population Healthy Nuclei (%): 32%
  Population Hoechst High Intensity Objects (%): 25%
  Population Membrane Permeable-Phenotype (%): 17%
  Population Mitochondria Different-Phenotype (%): 14%
  Population Mitotic Cells (%): 51%
  Population Normal (%): 74%
  Population Pyknosed Nuclei (%): 36%
  Population Tubulin-Different-Phenotype (%): 77%
  Total Cell Count: 143
Fibroblast [1]; [8]
  Population Apoptotic (%): 26%
  Population Fragmented Nuclei (%): 10%
  Population Healthy Nuclei (%): 68%
  Population Hoechst High Intensity Objects (%): 5%
  Population Membrane Permeable-Phenotype (%): 30%
  Population Mitochondria Different-Phenotype (%): 96%
  Population Mitotic Cells (%): 73%
  Population Normal (%): 94%
  Population Pyknosed Nuclei (%): 20%
  Population Tubulin-Different-Phenotype (%): 94%
  Total Cell Count: 77
Fibroblast [1]; [9]
  Population Apoptotic (%): 63%
  Population Fragmented Nuclei (%): 26%
  Population Healthy Nuclei (%): 42%
  Population Hoechst High Intensity Objects (%): 25%
  Population Membrane Permeable-Phenotype (%): 17%
  Population Mitochondria Different-Phenotype (%): 44%
  Population Mitotic Cells (%): 36%
  Population Normal (%): 75%
  Population Pyknosed Nuclei (%): 31%
  Population Tubulin-Different-Phenotype (%): 82%
  Total Cell Count: 92
Fibroblast [1]; [10]
  Population Apoptotic (%): 84%
  Population Fragmented Nuclei (%): 23%
  Population Healthy Nuclei (%): 23%
  Population Hoechst High Intensity Objects (%): 17%
  Population Membrane Permeable-Phenotype (%): 100%
  Population Mitochondria Different-Phenotype (%): 90%
  Population Mitotic Cells (%): 16%
  Population Normal (%): 82%
  Population Pyknosed Nuclei (%): 53%
  Population Tubulin-Different-Phenotype (%): 100%
  Total Cell Count: 57
Fibroblast [1]; [11]
  Population Apoptotic (%): 70%
  Population Fragmented Nuclei (%): 29%
  Population Healthy Nuclei (%): 40%
  Population Hoechst High Intensity Objects (%): 37%
  Population Membrane Permeable-Phenotype (%): 34%
  Population Mitochondria Different-Phenotype (%): 7%
  Population Mitotic Cells (%): 30%
  Population Normal (%): 62%
  Population Pyknosed Nuclei (%): 29%
  Population Tubulin-Different-Phenotype (%): 68%
  Total Cell Count: 162
Fibroblast [1]; [12]
  Population Apoptotic (%): 42%
  Population Fragmented Nuclei (%): 33%
  Population Healthy Nuclei (%): 56%
  Population Hoechst High Intensity Objects (%): 33%
  Population Membrane Permeable-Phenotype (%): 9%
  Population Mitochondria Different-Phenotype (%): 1%
  Population Mitotic Cells (%): 57%
  Population Normal (%): 66%
  Population Pyknosed Nuclei (%): 10%
  Population Tubulin-Different-Phenotype (%): 58%
  Total Cell Count: 204
Fibroblast [1]; [13]
  Population Apoptotic (%): 95%
  Population Fragmented Nuclei (%): 43%
  Population Healthy Nuclei (%): 24%
  Population Hoechst High Intensity Objects (%): 32%
  Population Membrane Permeable-Phenotype (%): 66%
  Population Mitochondria Different-Phenotype (%): 13%
  Population Mitotic Cells (%): 5%
  Population Normal (%): 67%
  Population Pyknosed Nuclei (%): 32%
  Population Tubulin-Different-Phenotype (%): 66%
  Total Cell Count: 92
Fibroblast [1]; [14]
  Population Apoptotic (%): 80%
  Population Fragmented Nuclei (%): 27%
  Population Healthy Nuclei (%): 38%
  Population Hoechst High Intensity Objects (%): 31%
  Population Membrane Permeable-Phenotype (%): 19%
  Population Mitochondria Different-Phenotype (%): 58%
  Population Mitotic Cells (%): 19%
  Population Normal (%): 68%
  Population Pyknosed Nuclei (%): 33%
  Population Tubulin-Different-Phenotype (%): 55%
  Total Cell Count: 135
U2OS; [15]
  Growth Rate: 1
U2OS; 0 h, replicate number 2, timepoint 0 hours
  Growth Rate: 0
U2OS; [16]
  Growth Rate: 0
U2OS; [17]
  Growth Rate: 1
U2OS; [18]
  Growth Rate: 0
U2OS; [19]
  Growth Rate: 0
U2OS; [20]
  Growth Rate: 0
Fibroblast [2]; [15]
  Growth Rate: 0
Fibroblast [2]; [16]
  Growth Rate: 1
Fibroblast [2]; [17]
  Growth Rate: 0
Fibroblast [2]; [18]
  Growth Rate: 1
Fibroblast [2]; 12 h, replicate number 2, timepoint 12 hours
  Growth Rate: 0
Fibroblast [2]; [19]
  Growth Rate: 0
Fibroblast [2]; [20]
  Growth Rate: 0
